Laboratory results: ChEMBL document CHEMBL1124879, “Inotropic "A" ring substituted sulmazole and isomazole analogues” (1990)

Assays:
[1] = species on record: Cavia porcellus; assay: In vitro concentration required to give a 50% increase in basal contractile force in an isolated paced guinea pig papillary muscle preparation at 1mM; i = 'inactive'; format: functional; details: Muscle tissue
Summary of the method: (§1)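 Isolated guinea pig papillary muscle, loaded at 500 mg, in Krebs-Henseleit with 2.5 mM Ca2+, gassed 95% O2-5% CO2, 34 °C. Paced with 1-ms rectangular pulses at 1.5 Hz, 20% above threshold voltage. Isometric tension recorded. Preparations not contracting uniformly after 60 min were rejected. pA50 is the -log concentration giving a 50% rise in basal force. Top concentrations tested were 0.2, 1 or 5 mM.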

[2] = species on record: Cavia porcellus; assay: In vitro concentration required to give a 50% increase in basal contractile force in an isolated paced guinea pig papillary muscle preparation; format: functional, Muscle tissue; summary of the method: as §1
[3] = species on record: Canis familiaris; assay: The effective dose to produce a maximum increase in dP/dt diastolic blood pressure and heart rate; format: functional, Canis lupus familiaris, Artery
Summary of the method: (§2)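 Anesthetized open-chest beagle dogs, 8.5-13 kg, thiopentone induction, α-chloralose/pentobarbitone maintenance, single iv bolus at 0.1 mL/kg. Heart rate taken by tachograph. Doses (mg/kg iv) giving a 50% rise in dP/dt, a 30% fall in diastolic pressure and a 10% rise in heart rate were calculated from mean dose-response data.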

[4] = tested on: Canis familiaris; assay: Maximum percentage increase in heart rate produced by the compound at a dose of 3 mg/kg; format: functional, Canis lupus familiaris
Summary of the method: (§3)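 Beagle dogs of either sex, 8.5-13 kg, anesthetized and open-chest. Induction with thiopentone sodium 30 mg/kg iv, then maintenance with α-chloralose 15 mg/kg plus pentobarbitone 6 mg/kg via a femoral vein cannula. Single iv bolus at 0.1 mL/kg, with vehicle bolus in every animal. Body temperature held at 37-38 °C. Maximal % change recorded for dP/dt, diastolic blood pressure and heart rate.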

[5] = tested on: Canis familiaris; assay: Maximum percentage decrease in diastolic blood pressure produced by the compound at a dose of 3.0 mg/kg; format: functional, Canis lupus familiaris, Artery; summary of the method: as §3
[6] = species on record: Canis familiaris; assay: The effective dose was measured to produce the 10%increase in heart rate.; format: functional, Canis lupus familiaris; summary of the method: as §2
[7] = species on record: Canis familiaris; assay: The effective dose to produce the 30%decrease in diastolic blood pressure.; format: functional, Canis lupus familiaris, Artery; summary of the method: as §2
[8] = tested on: Canis familiaris; assay: Maximum percentage change in dP/dt, diastolic blood pressure and heart rate produced by the compound at a dose of 3.0 mg/kg; format: functional, Canis lupus familiaris, Artery; summary of the method: as §3
[9] = tested on: Canis familiaris; assay: Maximum percentage decrease in diastolic blood pressure produced by the compound at a dose 1 mg/kg; format: functional, Canis lupus familiaris, Artery; summary of the method: as §3
[10] = tested on: Canis familiaris; assay: Maximum percentage increase in heart rate produced by the compound at a dose 0.3 mg/kg; format: functional, Canis lupus familiaris; summary of the method: as §3
[11] = tested on: Canis familiaris; assay: Maximum percentage change in dP/dt, diastolic blood pressure and heart rate produced by the compound at a dose 0.3 mg/kg; format: functional, Canis lupus familiaris, Artery; summary of the method: as §3
[12] = tested on: Canis familiaris; assay: Maximum percentage change in dP/dt, diastolic blood pressure and heart rate produced by the compound at a dose 3.0 mg/kg; format: functional, Canis lupus familiaris, Artery; summary of the method: as §3
[13] = species on record: Canis familiaris; assay: The effective dose was measured to produce the 10%increase in heart rate; format: functional, Canis lupus familiaris; summary of the method: as §2
[14] = species on record: Canis familiaris; assay: The effective dose to produce the 30%decrease in diastolic blood pressure; format: functional, Canis lupus familiaris, Artery; summary of the method: as §2
[15] = tested on: Canis familiaris; assay: Maximum percentage change in dP/dt, diastolic blood pressure and heart rate produced by the compound at a dose of a mg/kg; format: functional, Canis lupus familiaris, Artery; summary of the method: as §3
[16] = tested on: Canis familiaris; assay: Maximum percentage decrease in diastolic blood pressure produced by the compound at a dose 3 mg/kg; format: functional, Canis lupus familiaris, Artery; summary of the method: as §3
[17] = species on record: Cavia porcellus; assay: In vitro concentration required to give a 50% increase in basal contractile force in an isolated paced guinea pig papillary muscle preparation at 0.2mM; i = 'inactive'; format: functional; details: Muscle tissue; summary of the method: as §1
[18] = species on record: Cavia porcellus; assay: In vitro concentration required to give a 50% increase in basal contractile force in an isolated paced guinea pig papillary muscle preparation at 5mM; i = 'inactive'; format: functional; details: Muscle tissue; summary of the method: as §1

Q: Which pA50 [1] does the source give for CNc1[nH]ccc2nc(-c3ccc(OC)cc3OC)nc1-2 here?
A: Weak inotropic effects

Q: How did the pA50 [2] turn out when COc1ccc(-c2nc3cc[nH]cc-3n2)c(OC)c1 was run?
A: 4.01

Q: Which pA50 [2] does the source give for COc1ccc(-c2nc3cc(N)c[nH]c-3n2)c(OC)c1 here?
A: 4.8

Q: COc1cc([S+](C)[O-])ccc1-c1nc2cc(N)c[nH]c-2n1 (stereo not given) was tested. Which ED50 [3] did it give?
A: 0.5 mg/kg

Q: And the Max increase [4]?
A: 15%

Q: And the pA50 [2]?
A: 4.01

Q: And the Max decrease [5]?
A: 25%

Q: And the ED10 HR [6]?
A: 1.41 mg/kg

Q: And the ED30 DBP [7]?
A: > 3 mg/kg

Q: And the Max increase [8]?
A: 87%

Q: COc1c[nH]c2nc(-c3ccc([S+](C)[O-])cc3OC)nc-2c1 (stereo not given) was tested. Which pA50 [2] did it give?
A: 3.63

Q: With COc1cc([S+](C)[O-])ccc1-c1nc2cnccc2[nH]1 (stereo not given) [ISOMAZOLE] as the molecule, how does the ED50 [3] read?
A: 0.05 mg/kg

Q: What about the Max decrease [9] of the same molecule?
A: 43%

Q: What about the Max increase [10] of the same molecule?
A: 15%

Q: And the pA50 [2]?
A: 4.64

Q: And the Max increase [11]?
A: 88%

Q: And the ED10 HR [6]?
A: 0.056 mg/kg

Q: And the ED30 DBP [7]?
A: 0.16 mg/kg

Q: For COc1ccc(-c2nc3ccc[nH]c-3n2)c(OC)c1, which pA50 [2] is on record?
A: 5.08

Q: Which pA50 [2] does the source give for COc1cc([S+](C)[O-])ccc1-c1nc2cc(O)c[nH]c-2n1 (stereo not given) here?
A: 3.75

Q: COc1cc([S+](C)[O-])ccc1-c1nc2[nH]ccc(OC)c-2n1 (stereo not given) was tested. Which pA50 [2] did it give?
A: 4.1

Q: COc1cc([S+](C)[O-])ccc1-c1nc2cccnc2[nH]1 (stereo not given) [SULMAZOLE] was tested. Which ED50 [3] did it give?
A: 0.8 mg/kg

Q: And the Max increase [4]?
A: 20%

Q: What about the Max increase [12] of the same molecule?
A: 73%

Q: What about the pA50 [2] of the same molecule?
A: 4.7

Q: And the ED10 HR [13]?
A: 0.5 mg/kg

Q: And the Max decrease [5]?
A: 36%

Q: What about the ED30 DBP [14] of the same molecule?
A: 1 mg/kg

Q: COc1cc([S+](C)[O-])ccc1-c1nc2c(OC)nccc2[nH]1 (stereo not given) was tested. Which ED50 [3] did it give?
A: 0.13 mg/kg

Q: What about the Max increase [10] of the same molecule?
A: 10%

Q: And the pA50 [2]?
A: 3.91

Q: What about the Max increase [15] of the same molecule?
A: 125%

Q: And the Max decrease [16]?
A: 70%

Q: And the ED10 HR [6]?
A: 0.28 mg/kg

Q: What about the ED30 DBP [7] of the same molecule?
A: 0.2 mg/kg

Q: COc1ccc2[nH]c(-c3ccc([S+](C)[O-])cc3OC)nc2n1 (stereo not given) was tested. Which pA50 [2] did it give?
A: 3

Q: COc1cc([S+](C)[O-])ccc1-c1nc2c(N)cncc2[nH]1 (stereo not given) was tested. Which pA50 [2] did it give?
A: 3.72

Q: COc1cc([S+](C)[O-])ccc1-c1nc2cc(Cl)c[nH]c-2n1 (stereo not given) was tested. Which pA50 [2] did it give?
A: 3.61

Q: For COc1cc([S+](C)[O-])ccc1-c1nc2c(OC)cncc2[nH]1 (stereo not given), which pA50 [2] is on record?
A: 3

Q: With COc1ccc(-c2nc3c(C)nccc3[nH]2)c(OC)c1 as the molecule, how does the pA50 [17] read?
A: Weak inotropic effects

Q: COc1cc2[nH]c(-c3ccc([S+](C)[O-])cc3OC)nc2cn1 (stereo not given) was tested. Which pA50 [2] did it give?
A: 3.76

Q: For COc1cc(SC)ccc1-c1nc2c(N)cncc2[nH]1, which pA50 [1] is on record?
A: Weak inotropic effects

Q: How did the pA50 [18] turn out when COc1ccc(-c2nc3c(N)cncc3[nH]2)c(OC)c1 was run?
A: Weak inotropic effects

Q: Which pA50 [2] does the source give for COc1cc([S+](C)[O-])ccc1-c1nc2cc(C)c[nH]c-2n1 (stereo not given) here?
A: 3.73

Q: With COc1ccc(-c2nc3cc(C(C)=O)c[nH]c-3n2)c(OC)c1 as the molecule, how does the pA50 [1] read?
A: Weak inotropic effects
